{"source": "ChEMBL document CHEMBL1134785", "about": "“Synthesis and biological evaluation of prostaglandin-F alkylphosphinic acid derivatives as bone anabolic agents for the treatment of osteoporosis” (J Med Chem, 2001)", "key": {"Rattus norvegicus [1]": {"tested_on": "Rattus norvegicus", "experiment": "Mineralizing surface/bone surface(%) measured Histomorphometrically after a dose of 1000 ug/kg in proximal tibial metaphysis", "assay_type": "functional", "summary_of_the_method": "(§1)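 Ovariectomized six-month-old rats, 6-8 per group, were dosed subcutaneously once daily at 0.01–3.0 mg/kg for 60 days, starting 60 days after surgery. Vehicle was acetate-buffered saline, methylcellulose and polyoxyethylenesorbitan monooleate. Labels were xylenol orange 90 mg/kg pretreatment and calcein 10 mg/kg at 14 and 4 days before necropsy. Histomorphometry covered the proximal tibial metaphysis, 1–4 mm distal to the growth plate–metaphyseal junction. ANOVA/LSD versus vehicle.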"}, "Rattus norvegicus [2]": {"tested_on": "Rattus norvegicus", "experiment": "Bone Volume /Tissue Volume (%)measured Histomorphometrically after a dose of 30 ug/kg in proximal tibial metaphysis", "assay_type": "functional", "conditions": "at 30 µg/kg"}, "Rattus norvegicus [3]": {"tested_on": "Rattus norvegicus", "experiment": "Bone Volume /Tissue Volume (%)measured using micro Computed Tomography(CT) after a dose of 100 ug/kg in Vertebral Bone", "assay_type": "functional", "conditions": "at 100 µg/kg"}, "Rattus norvegicus [4]": {"tested_on": "Rattus norvegicus", "experiment": "Mineralizing surface/bone surface(%) measured Histomorphometrically after a dose of 300 ug/kg in proximal tibial metaphysis", "assay_type": "functional", "summary_of_the_method": "as §1"}, "Rattus norvegicus [5]": {"tested_on": "Rattus norvegicus", "experiment": "Bone formation rate/tissue volume (%/year)bone measured Histomorphometrically after a dose of 10 ug/kg in proximal tibial metaphysis", "assay_type": "functional", "conditions": "at 10 µg/kg"}, "Rattus norvegicus [6]": {"tested_on": "Rattus norvegicus", "experiment": "Bone formation rate/tissue volume (%/year) bone measured histomorphometrically after a dose of 100 ug/kg in proximal tibial metaphysis", "assay_type": "functional", "conditions": "at 100 µg/kg"}, "Rattus norvegicus [7]": {"tested_on": "Rattus norvegicus", "experiment": "Bone formation rate/tissue volume (%/year) bone measured histomorphometrically after a dose of 300 ug/kg in proximal tibial metaphysis", "assay_type": "functional", "conditions": "at 300 µg/kg"}, "Rattus norvegicus [8]": {"tested_on": "Rattus norvegicus", "experiment": "Bone formation rate/tissue volume (%/year) bone measured histomorphometrically after a dose of 30 ug/kg in proximal tibial metaphysis", "assay_type": "functional", "conditions": "at 30 µg/kg"}, "Rattus norvegicus [9]": {"tested_on": "Rattus norvegicus", "experiment": "Derived trabecular no […]measured using micro Computed Tomography(CT) after a dose of 30 ug/kg in Vertebral Bone", "assay_type": "functional, Trabecula", "summary_of_the_method": "(§2)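 Micro-CT of the fifth lumbar vertebra, measuring cancellous bone volume and architecture. Rats were 6 months old, OVX 60 days before treatment, then dosed daily for 60 days. Test-agent doses were 10–3000 µg/kg, given as a once-daily subcutaneous injection; 6 mg/kg/day was given to the positive-control group. Groups were compared with vehicle by ANOVA plus LSD test.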"}, "Rattus norvegicus [10]": {"tested_on": "Rattus norvegicus", "experiment": "Derived trabecular no […]measured using micro Computed Tomography(CT) after a dose of 300 ug/kg in Vertebral Bone", "assay_type": "functional, Trabecula", "summary_of_the_method": "as §2"}, "Rattus norvegicus [11]": {"tested_on": "Rattus norvegicus", "experiment": "Directly measured thickness(um) using micro Computed Tomography(CT) after a dose of 300 ug/kg in Vertebral Bone", "assay_type": "functional", "summary_of_the_method": "as §2"}, "Rattus norvegicus [12]": {"tested_on": "Rattus norvegicus", "experiment": "Directly measured thickness(um) using micro Computed Tomography(CT) after a dose of 3000 ug/kg in Vertebral Bone", "assay_type": "functional", "summary_of_the_method": "as §2"}, "Rattus norvegicus [13]": {"tested_on": "Rattus norvegicus", "experiment": "Derived trabecular thickness (um) measured using micro Computed Tomography(CT) after a dose of 300 ug/kg in Vertebral Bone", "assay_type": "functional, Trabecula", "summary_of_the_method": "as §2"}, "Rattus norvegicus [14]": {"tested_on": "Rattus norvegicus", "experiment": "Endosteal eroded surface(%) measured Histomorphometrically after a dose of 100 ug/kg in tibial diaphysis", "assay_type": "functional", "summary_of_the_method": "(§3)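 Tibial histomorphometry in 6-month-old rats, OVX 60 days before treatment, then daily injection for 60 days. Vehicle was acetate-buffered saline with methylcellulose and polyoxyethylenesorbitan monooleate. Rats received xylenol orange 90 mg/kg before treatment and calcein 10 mg/kg at 14 and 4 days pre-sacrifice. Rats were killed by cardiac puncture under ketamine/xylazine. Groups were compared with vehicle by ANOVA plus LSD test.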"}, "Rattus norvegicus [15]": {"tested_on": "Rattus norvegicus", "experiment": "Endosteal eroded surface(%) measured Histomorphometrically after a dose of 3000 ug/kg in tibial diaphysis", "assay_type": "functional", "summary_of_the_method": "as §3"}, "Rattus norvegicus [16]": {"tested_on": "Rattus norvegicus", "experiment": "Mineral apposition rate ([…])bone measured Histomorphometrically after a dose of 3000 ug/kg in proximal tibial metaphysis", "assay_type": "functional", "summary_of_the_method": "as §1"}, "Rattus norvegicus [17]": {"tested_on": "Rattus norvegicus", "experiment": "Mineral apposition rate ([…])bone measured Histomorphometrically after a dose of 3000 ug/kg in tibial diaphysis", "assay_type": "functional", "summary_of_the_method": "(§4)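 Six-month-old rats, bilaterally ovariectomized, 6-8 per group, on natural chow. After 60 days they received once-daily subcutaneous dosing for 60 days at 0.01–3.0 mg/kg. Vehicle was acetate-buffered saline with methylcellulose and polyoxyethylenesorbitan monooleate. Labels were xylenol orange 90 mg/kg before treatment and calcein 10 mg/kg 14 and 4 days before sacrifice. Tibial histomorphometry was read under fluorescent light, with ANOVA/LSD versus vehicle.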"}, "Rattus norvegicus [18]": {"tested_on": "Rattus norvegicus", "experiment": "Marrow area (mm) measured Histomorphometrically after a dose of 300 ug/kg in tibial diaphysis", "assay_type": "functional", "summary_of_the_method": "as §4"}, "Rattus norvegicus [19]": {"tested_on": "Rattus norvegicus", "experiment": "Marrow area (mm) measured Histomorphometrically after a dose of 3000 ug/kg in tibial diaphysis", "assay_type": "functional", "summary_of_the_method": "as §4"}, "Rattus norvegicus [20]": {"tested_on": "Rattus norvegicus", "experiment": "Periosteal mineral apposition rate ([…]) measured Histomorphometrically after a dose of 1000 ug/kg in tibial diaphysis", "assay_type": "functional", "summary_of_the_method": "as §4"}, "Rattus norvegicus [21]": {"tested_on": "Rattus norvegicus", "experiment": "Trabecular no (mm)measured Histomorphometrically after a dose of 30 ug/kg in proximal tibial metaphysis", "assay_type": "functional, Trabecula", "summary_of_the_method": "(§5)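 Six-month-old rats were ovariectomized, and 60 days later daily subcutaneous dosing began for 60 days, with vehicle of acetate-buffered saline, methylcellulose and polysorbate. Xylenol orange (90 mg/kg) labelled bone pre-treatment and calcein (10 mg/kg) 14 and 4 days pre-sacrifice. Histomorphometry covered the proximal tibial metaphysis 1-4 mm distal to the growth plate-metaphyseal junction. Groups were 6-8 rats, compared by ANOVA/LSD vs vehicle.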"}, "Rattus norvegicus [22]": {"tested_on": "Rattus norvegicus", "experiment": "Periosteal mineral apposition rate ([…]) measured Histomorphometrically after a dose of 100 ug/kg in tibial diaphysis", "assay_type": "functional", "summary_of_the_method": "as §4"}, "Rattus norvegicus [23]": {"tested_on": "Rattus norvegicus", "experiment": "Trabecular thickness […] measured Histomorphometrically after a dose of 30 ug/kg in proximal tibial metaphysis", "assay_type": "functional, Trabecula", "summary_of_the_method": "as §5"}, "Rattus norvegicus [24]": {"tested_on": "Rattus norvegicus", "experiment": "connectivity density using micro Computed Tomography(CT) after a dose of 100 ug/kg in Vertebral Bone", "assay_type": "functional", "summary_of_the_method": "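Rats were ovariectomized at 6 months of age and, after 60 days, dosed subcutaneously once daily for 60 days, with vehicle of acetate-buffered saline, methylcellulose and polysorbate. At necropsy the fifth lumbar vertebra was scanned by micro-CT to obtain cancellous architecture. Groups were 6-8 rats; results were compared to vehicle by ANOVA with least significant difference test.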"}, "Thromboxane A2 receptor": {"target": "T1, Thromboxane A2 receptor (Homo sapiens, UniProt P21731)", "T1 sequence (P21731 whole entry)": "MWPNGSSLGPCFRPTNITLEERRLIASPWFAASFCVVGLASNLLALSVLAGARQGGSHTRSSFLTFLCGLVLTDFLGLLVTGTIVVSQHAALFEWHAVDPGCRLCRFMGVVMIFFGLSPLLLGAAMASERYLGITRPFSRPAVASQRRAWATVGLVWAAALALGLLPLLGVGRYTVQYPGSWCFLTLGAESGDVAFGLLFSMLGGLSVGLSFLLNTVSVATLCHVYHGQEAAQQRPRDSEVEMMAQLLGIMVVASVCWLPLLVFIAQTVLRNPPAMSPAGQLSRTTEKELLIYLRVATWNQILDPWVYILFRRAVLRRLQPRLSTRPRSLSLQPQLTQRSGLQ", "experiment": "In vitro binding at TP human prostaglandin receptor using [3H]SQ-29,548 as radioligand", "summary_of_the_method": "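Receptors stably expressed in CHO cells, collected 4-5 days after seeding. Membranes made by lysis (Tris, EDTA, protease inhibitors) and 100000g pellet, then resuspended at 1 mg protein/mL in TME. Radioligands at 5 nM: [3H]PGE2 for EP2/EP3/EP4, [3H]Iloprost for IP, [3H]SQ-29548 for TP. Competition binding with filtration and counting.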"}, "Rattus norvegicus [25]": {"tested_on": "Rattus norvegicus", "experiment": "Derived trabecular thickness (um) measured using micro Computed Tomography(CT) after a dose of 100 ug/kg in Vertebral Bone", "assay_type": "functional, Trabecula", "summary_of_the_method": "as §2"}, "Rattus norvegicus [26]": {"tested_on": "Rattus norvegicus", "experiment": "Mineral apposition rate ([…])bone measured Histomorphometrically after a dose of 1000 ug/kg in proximal tibial metaphysis", "assay_type": "functional", "summary_of_the_method": "as §1"}}, "note": "pIC50: −log10 of the molar value.", "data": [{"smiles": "CP(=O)(O)CCC/C=C\\C[C@@H]1[C@@H](/C=C/[C@@H](O)COc2ccccc2)[C@H](O)C[C@@H]1O", "values": [{"measurement": "Activity", "setting": "Rattus norvegicus [1]", "value": 22.04, "unit": "%"}, {"measurement": "Activity", "setting": "Rattus norvegicus [2]", "value": 3.63, "unit": "%"}, {"measurement": "Activity", "setting": "Rattus norvegicus [3]", "value": 38.04, "unit": "%"}, {"measurement": "Activity", "setting": "Rattus norvegicus [4]", "value": 23.57, "unit": "%"}, {"measurement": "Activity", "setting": "Rattus norvegicus [5]", "value": 9.81, "unit": "%"}, {"measurement": "Activity", "setting": "Rattus norvegicus [6]", "value": 18.23, "unit": "%"}, {"measurement": "Activity", "setting": "Rattus norvegicus [7]", "value": 18.03, "unit": "%"}, {"measurement": "Activity", "setting": "Rattus norvegicus [8]", "value": 17.55, "unit": "%"}, {"measurement": "Derived trabecular number", "setting": "Rattus norvegicus [9]", "value": 4.44, "unit": "mm-1"}, {"measurement": "Derived trabecular number", "setting": "Rattus norvegicus [10]", "value": 4.86, "unit": "mm-1"}, {"measurement": "Directly measured thickness", "setting": "Rattus norvegicus [11]", "value": 127, "unit": "µm"}, {"measurement": "Directly measured thickness", "setting": "Rattus norvegicus [12]", "value": 134, "unit": "µm"}, {"measurement": "Derived trabecular thickness", "setting": "Rattus norvegicus [13]", "value": 79.5, "unit": "µm"}, {"measurement": "Endosteal eroded surface", "setting": "Rattus norvegicus [14]", "value": 2.3, "unit": "%"}, {"measurement": "Endosteal eroded surface", "setting": "Rattus norvegicus [15]", "value": 2.2, "unit": "%"}, {"measurement": "Mineral apposition rate", "setting": "Rattus norvegicus [16]", "value": 0.94, "unit": "µm/day"}, {"measurement": "Mineral apposition rate", "setting": "Rattus norvegicus [17]", "value": 1.03, "unit": "µm/day"}, {"measurement": "Marrow area", "setting": "Rattus norvegicus [18]", "value": 0.89, "unit": "mm"}, {"measurement": "Marrow area", "setting": "Rattus norvegicus [19]", "value": 0.74, "unit": "mm"}, {"measurement": "Periosteal mineral apposition rate", "setting": "Rattus norvegicus [20]", "value": 0, "unit": "µm/day"}, {"measurement": "Trabecular no.", "setting": "Rattus norvegicus [21]", "value": "0.87 1/mm"}, {"measurement": "Periosteal mineral apposition rate", "setting": "Rattus norvegicus [22]", "value": 0.38, "unit": "µm day-1"}, {"measurement": "Trabecular thickness", "setting": "Rattus norvegicus [23]", "value": 41.2, "unit": "µm"}, {"measurement": "Connectivity density", "setting": "Rattus norvegicus [24]", "value": 68.1, "unit": "mm**-3"}, {"measurement": "pIC50", "setting": "Thromboxane A2 receptor", "value": "< 5.00"}, {"measurement": "Derived trabecular thickness", "setting": "Rattus norvegicus [25]", "value": 78.7, "unit": "µm"}, {"measurement": "Mineral apposition rate", "setting": "Rattus norvegicus [26]", "value": 1.06, "unit": "µm/day"}]}]}
